Data reported in the RNAGym collection of RNA variant scans (doi:10.1126/science.aae0568).
This sample holds only a part of the variants without activity.

B1: tRNA (parent)
chain: GUUCCGUUGGCGUAAUGGUAACGCGUCUCCCUCCUAAGGAGAAGACUGCGGGUUCGAGUCCCGUACGGAACG

Variants of: B1
Test: yeast fitness relative to wild type (ratio to wild type); higher = fitter; tRNA-Arg(CCU), competitive growth, 37 C, YPD
How it was run: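 Amplicons of the tRNA-Arg(CCU) gene were sequenced, 100-nucleotide paired-end, from the start population and from each end population of a pooled yeast competition. The competition, in six parallel replicates, lasted 24 hours in YPD at 37°C. Fitness relative to wild type was calculated from changes in genotype frequencies. Genotypes had to have ≥ 100 starting reads, and estimates < 0.5 were set to 0.5.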

Variant | yeast fitness
GUUCCGUCGGCGUAAUGGUCACGCGUCUCCCUCCUAAGGAGAAGACUGCGAGUUCGAGUCCCGUACGGAACG | ≤ 0.5
GUUCCGUUGGCGUAAUGGUAACGCGUCUCCCUCCUAAGGAGAAGACUGCGGGUUCGUGCCCCGUACGGAACG | 0.569
GUUCCGUUGGCGUGAUGGUAACGCGUUUCCCUCCUAAGGAGAAGACAGCGGGUUCGAGUCCUGUAUGGAACG | ≤ 0.5
GUUCCGUUGGCGUAAUGGUAACGCGUCUCUCUCCUAAGGAGAAGCCUGCGGCUUCGAGUCCCGUACGGAACG | 0.568
GUUCCGUUGGCGUAAUGGUAACGCGUCUCCCUCCUAAGGAGAAGACUGCGGGUUCGGGUCCCGUACGGCACG | 0.799
GUUCCGUUGGCGUAAUGGUAACGCGUCUCCCUCCUUAGGCGAAGACUGCGGGUUCGAGUCCCGUACGGAACG | 0.54
GUUCCGUUGGCGUAAUGGUAACGCCUCUCCCUCUUAAGGAGAAGACUGCGGGUUCAAGUCCCGUACGGAACG | ≤ 0.5
GUUCCGUUGCCGUAAUGGUAACGCGUCUCCCUCCUAAGGAGAAGUCUGCGGGUUCGAGUCGCGUACGGAACG | ≤ 0.5
GUUCCGUUGGCGUAAUGGUAACGUGUCUCCCUCCUCAGGAGAACACUGCGGGUUCGAGUCCAGUACGGAACG | 0.752
GUUCCGUUGGUGUAAUAGUAACGCGUCUCCCUCCAAAAGAGAAGACUGCGGGUUCGAGUCGCGUACGGAACG | ≤ 0.5
GUUCCGUUGGCGUAAUGGUGACGCGACUCCCUCCUAAGGAGAAGACUGCGGGUUCGAGUCCCAUACGGAACG | 0.613
GUUCCGUUGGCGUAAUGGUAACGCGUCUCUCUCCUAAGGAGCAGACUCCGGGUUCGAGUCCCGCACGGAACG | ≤ 0.5
GGUCCGUUGGCGUAAUGGUAACGCGUCUCGCUCCUAAGGAGAAGACUGCGGGUUCGAGUCCCGUACGGAACG | 0.679
GUUCCGUUGGCGUACUGGUAACGCGUCUCCCUCCUAAGGAGACGACUCCGGGUUCGAGUCCCGUACGGAACG | 0.544
GUUCCGUUGGCGUAAUCGUAACGCGUCUCCCUCCUGAGGAGAAGACUGCGGGUUCGGGUCCCGUAUGGCACG | 0.59
GUUCCGUUGGCAUACUGGUAACGCGUCUCCCUCCUAAGGAGAAGACUGCGGGUUCGAGUCCGGUCCGGAACG | ≤ 0.5
GUUCCGUUGGCGUAAUGGUAACGCGUCUCCCUCCUAAGGAGAAGACUGCCGGUUAGCGUCCCGUACGGAACG | 0.559
GUUCCGUUGGCGUAAAGGUAACGUGUCUCCCUCCUAAGGAGAAGACUGCGGGUUCGAGUCCCGUACGGAACG | 1.06
GUUCCGUUGGCGUAAUGGUAACGCGUCUGCCUCCUAAGGAGAAGACUGCGGGUUCGAGUUCCGUACAGUACG | 0.588

Variant | yeast fitness
GUUUCGUUGGCGUAAUGGUAACGCGUCUCCCUCCUAAGGAGAAGACUGCGGGUUCGAGGCCCGUACGGAACG | 0.909
GUUCCGUUGGCGUAAUGGUGACGCGUCUCCCUCCUAAGGAGAAGACUGCGGCUUCGAGUCCCGUACGGAACG | 0.613
GUUCCGUUGGUGUAAUGGUAACGCGUCUCCCUGCUAAGGAGAAGACAGCGGGUUCGAGUCCCGGACGGAACG | 0.552
GUUAGGUUGGCGUAAUGGUAACGCGUCUCCCUCCUUAGGAGAAGACUGCGGGUUCGAGUCCCAUACGGAACG | ≤ 0.5
GUUCCGUUGGCGUAAUGGUAAUGCGUCUCCCUCCUAAGGAGAAGACUGCGGGUUUGAGUCCCGUACCGAACG | ≤ 0.5
GAUCCGUUGGCGUCAUGGUAACGCGUCUCUCUCGUAAGGAGAAGACUGCGGGUUCGAGUCCCAUACGGAACG | 0.574
GUUACGUUGGCGUAAUGGUAACGCGUCUCCCACCUAAGGAGAAGACUGCGGGUUCGGGUCCCGUUCGGAACG | ≤ 0.5
GUUCUGUUGGCGUGAUGGUAACGUGUCCCCCUCCUAAGGAGAAGACUGCGGGUUCGAGUCCCGUACGGAACG | ≤ 0.5
GUUCCGUUGGCGCAAUGGUAACGCGUCUCCCUCCUAAGGAGAAGCCUGCGGGUUCAAGUCCCGUACGGAACG | 0.743
GUUCCGUUGGCGUAAUGGUAACGUGUCUCCCUCCUAAGGAGAAGCCUGUGGGUUCGAGUCCCGUACGGAACG | 0.791
GUUCCGUUGGCGUAAUGGUAACGCGUCUCCCUCGUAAGGAGAAGCCUGCGGGUUCGAGUCCCGUACGGAACG | 0.569
GUUCCGUUGGGGUAGUGGUAACGCGACUCCCACCUAAAGCGAAGACUGCGGAUUCGAGUCCCGUACGGAACG | ≤ 0.5
GUUAUGUUGGCGUAAUGGUAACGCGUCUCCCUCCUAAGGAGAAGACUGCGGGUUCGAGUCCCGUACGGAACG | 0.837
GUUACGUUGGCGUAAUGGUAACGCGUCUCCCUCCUAAGGAACAGACUGCGGGUUCGAGACCCGUACGGAACG | ≤ 0.5
GUUCCGUUGGCGUAAUGGUACCGCGUCUCCCUCCUAAGGAGAAGACUGCGGGUUCGACUCCCGUUCGGAACG | 0.521
GUUCAGUUGGCGUAAUGGUAACGCGUCUCCCUCCUAAGGAGAAGACUGCGGGUUCGAGUCCCAUACGGAACG | 0.683
GUUCCGUUGGCGUAAUGGUAACGCCUAUCGCUCCUAAGGAGAAGACUGCGGGUUCGAGUCCCGUACGGAACG | ≤ 0.5
GAUCGGUUGGCGUAAUGGUAACGCGUCUCCCUCCUAAGGAGAAGACUGCGGGUUCGAGUCCCGUACGGAACG | 0.728
